Data as given in ChEMBL document CHEMBL1137227, “Identification of a selective inverse agonist for the orphan nuclear receptor estrogen-related receptor alpha” (J Med Chem, 2004).
Where “and” joins values, the source holds several entries; their conditions need not be identical. Equal entries are not always repeated.

Assays:
[1] = target: T1, Steroid hormone receptor ERR1 (Homo sapiens, UniProt P11474); test: (§1) Inhibition of estrogen-related receptor alpha Gal4 activity
T1 sequence (P11474 whole entry): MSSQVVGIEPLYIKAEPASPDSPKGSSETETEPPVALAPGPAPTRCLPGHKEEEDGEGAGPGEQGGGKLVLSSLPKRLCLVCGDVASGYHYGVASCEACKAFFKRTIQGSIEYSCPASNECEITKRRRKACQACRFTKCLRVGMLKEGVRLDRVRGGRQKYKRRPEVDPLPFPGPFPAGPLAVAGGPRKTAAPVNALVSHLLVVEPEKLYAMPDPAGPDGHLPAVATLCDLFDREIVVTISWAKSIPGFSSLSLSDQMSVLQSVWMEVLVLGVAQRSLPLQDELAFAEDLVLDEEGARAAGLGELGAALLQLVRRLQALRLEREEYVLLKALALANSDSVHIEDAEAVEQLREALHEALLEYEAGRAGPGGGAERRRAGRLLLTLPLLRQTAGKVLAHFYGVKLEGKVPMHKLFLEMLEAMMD

[2] = target: T2, Steroid hormone receptor ERR1 (Homo sapiens) (UniProt P11474); test: Percent inhibition of estrogen-related receptor alpha Gal4 activity at 10 uM
T2 sequence (whole entry): T1 sequence (P11474 whole entry)
How it was run: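 Gal4-ERRα cell-based cotransfection assay with compound tested at a single concentration of 10 μM. Activity expressed as percent inhibition of ERRα-driven Gal4 signal.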

[3] = target: T1, Steroid hormone receptor ERR1; test: Inhibition of estrogen-related receptor alpha Gal4 activity; not active
How it was run: (§2)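 Cell-based cotransfection assay in Gal4-ERRα format. IC50 fitted by nonlinear regression to 10-dose titration curves and averaged over at least two experiments. Standard error of the mean typically under 30% per experiment. NA means not active under assay conditions.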

[4] = target: T1, Steroid hormone receptor ERR1; test: Inhibition of estrogen-related receptor alpha in FP assay
[5] = target: T1, Steroid hormone receptor ERR1; test: as §1; how it was run: as §2; remark: listed apart in the source

| SMILES | IC50 [1] | inhibition [2] | IC50 [3] | IC50 [4] [nM] | IC50 [5] [nM] |
| --- | --- | --- | --- | --- | --- |
| COc1cc(/C=C(\C#N)C(=O)Nc2nnc(SC)s2)ccc1OCCOc1c(C)cccc1C | 2600 nM | 92% |  |  |  |
| CCc1nnc(NC(=O)/C(C#N)=C/c2ccc(OCc3c(F)cccc3C(F)(F)F)c(OC)c2)s1 |  |  | Not Active |  |  |
| CCc1nnc(NC(=O)/C(C#N)=C/c2ccc(OCc3ccccc3OC(F)(F)F)c(OC)c2)s1 | 1800 nM | 101% |  |  |  |
| CCc1nnc(NC(=O)/C(C#N)=C/c2ccc(OCCOc3c(C)cccc3C)c(OC)c2)s1 | 2000 nM | 96% |  |  |  |
| CCc1nnc(NC(=O)/C(C#N)=C/c2ccc(OCCOc3c(C)cccc3C)c(OC)c2)o1 | 3300 nM | 88% |  |  |  |
| CCc1nnc(NC(=O)/C(C#N)=C/c2ccc(OCc3ccc(F)cc3C(F)(F)F)c(OC)c2)s1 | 920 nM and 1500 nM | 109% and 90% |  |  |  |
| COc1cc(/C=C(\C#N)C(=O)Nc2nnc(-c3ccccc3)s2)ccc1OCc1ccc(C(F)(F)F)cc1C(F)(F)F | 500 nM | 105% |  |  |  |
| CCc1nnc(NC(=O)/C(C#N)=C/c2ccc(OCc3cc(C(F)(F)F)ccc3C(F)(F)F)c(OC)c2)s1 |  |  | Not Active |  |  |
| COc1cc(/C=C(\C#N)C(=O)Nc2nncs2)ccc1OCCOc1c(C)cccc1C | 1400 nM | 103% |  |  |  |
| CCc1nnc(NC(=O)/C(C#N)=C/c2ccc(OCc3cccc4ccccc34)c(OC)c2)s1 | 1800 nM | 90% |  |  |  |
| CCc1nnc(NC(=O)/C(C#N)=C/c2ccc(OCc3ccc(C(F)(F)F)cc3C(F)(F)F)c(OC)c2)s1 | 400 nM and 610 nM and 540 nM | 106% and 104% and 99% |  |  |  |
| COc1cc(/C=C(\C#N)C(=O)Nc2nnc(C(F)(F)F)s2)ccc1OCCOc1c(C)cccc1C | 1500 nM | 112% |  |  |  |
| COc1cc(/C=C(\C#N)C(=O)Nc2nnc(C(C)(C)C)s2)ccc1OCc1ccc(C(F)(F)F)cc1C(F)(F)F | > 10000 nM | 43% |  |  |  |
| CCc1nnc(NC(=O)/C(C#N)=C/c2ccc(OCc3ccccc3Br)c(OC)c2)s1 | 2200 nM | 57% |  |  |  |
| COc1cc(/C=C(\C#N)C(=O)Nc2nnc(-c3ccc(N(C)C)cc3)s2)ccc1OCCOc1c(C)cccc1C | 2000 nM | 74% |  |  |  |
| COc1cc(/C=C(\C#N)C(=O)Nc2nnc(C(C)(C)C)s2)ccc1OCCOc1c(C)cccc1C | 1700 nM | 104% |  |  |  |
| CCc1nnc(NC(=O)/C(C#N)=C/c2ccc(OCc3cc(F)ccc3C(F)(F)F)c(OC)c2)s1 | 800 nM and 1700 nM |  |  |  |  |
| COc1cc(/C=C(\C#N)C(=O)Nc2nccs2)ccc1OCCOc1c(C)cccc1C |  |  | Not Active |  |  |
| COc1cc(/C=C(\C#N)C(=O)Nc2nnc(SC)s2)ccc1OCc1ccc(C(F)(F)F)cc1C(F)(F)F | 440 nM | 105% |  |  |  |
| COc1cc(/C=C(\C#N)C(=O)Nc2nncs2)ccc1OCc1ccc(C(F)(F)F)cc1C(F)(F)F | 750 nM | 99% |  |  |  |
| COc1cc(/C=C(\C#N)C(=O)Nc2nnc(C(F)(F)F)s2)ccc1OCc1ccc(C(F)(F)F)cc1C(F)(F)F |  | 109% |  |  |  |
| CCC1=NN2C/C(=C/c3ccc(OCCOc4c(C)cccc4C)c(OC)c3)C(=O)N=C2S1 |  |  |  | 1400 | 2300 |
